Screening results as filed in PubChem.
RBBP9 inhibitor: inhibitors of human serine hydrolase RBBP9. 0.2% of 220,000 active. O75884. recombinant RBBP9, FP-Rh probe fluorescence polarization. inhibition, % at 7.94 µM. AID 1515;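 active = inhibition above the campaign mean of all tested compounds plus 3 SD, cut at about 14% in these data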;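 note: plate controls were DMSO wells with RBBP9 for no effect and wells lacking RBBP9 protein for full effect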
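system = RBBP9 protein | input = RBBP9 at 2.5 µM in dispensed solution, before mixing | measured by = fluorescence polarization (mP), excitation 525 nm, emission 598 nm | incubation = enzyme-compound preincubation 30 min, then probe labeling 45 min, 25 °C | buffer or medium = Tris-NaCl-Pluronic buffer, pH 8.0 | compound = single dose 7.94 µM | also added = FP-Rh probe, 375 nM dispensing solution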
Runt-CBFb FRET: blocks binding of human RUNX1 Runt domain to CBFb. 0.46% of 220,000 active. inhibition, % at 20 µM. Q01196+Q13951. Cerulean-Runt/Venus-CBFb FRET ratio 530/480, 1 h;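 active = inhibition over about 50% at 20 µM in the single-dose screen, limit read from the data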;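 note: 0% = DMSO wells and 100% = excess unlabeled CBFb competitor control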
Target sequence (Q01196 whole entry, looked up, the tested form may be a part): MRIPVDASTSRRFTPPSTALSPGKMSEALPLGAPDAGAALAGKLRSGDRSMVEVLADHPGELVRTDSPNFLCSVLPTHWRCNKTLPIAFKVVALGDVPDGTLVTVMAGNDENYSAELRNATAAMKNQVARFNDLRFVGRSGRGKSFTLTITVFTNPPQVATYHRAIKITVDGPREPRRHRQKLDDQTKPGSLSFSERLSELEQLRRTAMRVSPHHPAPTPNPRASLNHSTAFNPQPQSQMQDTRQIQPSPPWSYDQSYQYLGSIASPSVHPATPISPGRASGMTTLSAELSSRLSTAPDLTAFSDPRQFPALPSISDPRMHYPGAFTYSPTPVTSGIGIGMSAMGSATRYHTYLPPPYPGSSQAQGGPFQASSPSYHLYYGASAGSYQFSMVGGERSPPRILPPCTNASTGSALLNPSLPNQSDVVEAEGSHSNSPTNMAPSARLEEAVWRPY
Target sequence (Q13951 whole entry, looked up, the tested form may be a part): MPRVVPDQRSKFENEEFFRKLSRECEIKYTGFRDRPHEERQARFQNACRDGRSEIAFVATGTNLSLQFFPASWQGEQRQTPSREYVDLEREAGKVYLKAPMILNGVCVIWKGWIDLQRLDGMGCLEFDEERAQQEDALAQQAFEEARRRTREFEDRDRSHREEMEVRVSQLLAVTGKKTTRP
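Assay system: Cerulean-Runt domain / Medium: Tris 50 mM pH 7.5, KCl, K2SO4, 0.01% BSA / Timing: protein complex preformed 1 h, compound exposure 1 h, room temperature, dark / Measured by: FRET, excitation 422 nm, emission at 530 and 480 nm / Evaluation: loss of energy transfer signal / Control set: 5 µM unlabeled CBFb as full-inhibition high control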
PfM18AAP inh-1: blocks P. falciparum M18 aspartyl aminopeptidase | recombinant PfM18AAP, H-Glu-NHMec fluorogenic cleavage | inhibition, % at 7.35 µM | 1.2% of 290,000 active | AID 1822;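 active = inhibition above the campaign mean inhibition over all tested compounds plus 3 SD, cut at about 28% in these data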;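 note: 0% = plate median of test compound wells and 100% = 2 mM ZnCl2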
Runt-SMMHC FRET: Runt domain-CBFb-SMMHC interaction inhibition; 0.74% of 220,000 active; Cerulean-Runt/Venus-CBFb-SMMHC FRET ratio 530/480, 1 h; inhibition, % at 20 µM;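 active = mean inhibition across duplicate retests at 20 µM reaching about 50%, limit read from the data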;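 note: 0% = DMSO wells and 100% = wells with excess untagged CBFb-SMMHC; inhibitors lower the FRET ratio by blocking Runt binding to CBFb-SMMHC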
RanGTP-Impb inh: disruptors of Ran-importin-beta complex formation – biochemical, FRET, CFP-Ran, YFP-importin-beta, homogeneous, primary screen; 1.1% of 300,000 active; inhibition, % (no concentration beside the values); cell-free CFP-Ran/YFP-importin-beta FRET ratio;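 active = more than half of the replicate wells show a fall in the fluorescence ratio signal beyond about 16%, limit read from the data, passing the limit was not always enough; inconclusive = exactly half of the replicate wells pass the set limit; inactive = fewer than half of replicates pass the limit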;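 note: 0% = DMSO wells and 100% = Ran loaded with GDP instead of GTP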
Hck-Nef inh: inhibitors of human Hck kinase activated by Nef; Recombinant Hck-YEEI plus Nef, Z-Lyte FRET kinase assay; inhibition, % at 20 µM; 0.68% of 220,000 active; AID 463187;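 active = Hck-Nef kinase inhibition above about 50%, limit read from the data; inactive = inhibition below that limit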;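 note: 0% = DMSO with Hck plus Nef and 100% = Hck alone without Nef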
PfM18AAP inh-2: PfM18AAP inhibition, confirmation; shares compounds with PfM18AAP inh-1; recombinant PfM18AAP, H-Glu-NHMec fluorogenic cleavage; inhibition, % at 7.35 µM; 28% of 2,400 active; AID 2170;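 active = mean inhibition over replicate wells above the hit cutoff set for the earlier primary screen, cut at about 29% in these data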;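 note: 0% = median of test compound wells and 100% = 2 mM ZnCl2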
CTSL1 counter: Cathepsin L (human) inhibition, confirmation; shares compounds with PfM18AAP inh-1; purified cathepsin L1, Z-Leu-Arg-MCA fluorescence; inhibition, % at 5.96 µM; 2,400 tested, under 10 active;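 active = average inhibition across replicates above the hit cutoff set in the earlier primary screen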;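 note: 0% = median of test compound wells and 100% = Z-Phe-Ala-diazomethylketone 1 µM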
Numbers without * were called inactive; ? = inconclusive; · = no result given. In the library only some 2.9% were active in any assay of this set; here they are far more common.

SMILES | RBBP9 inhibitor | Runt-CBFb FRET | PfM18AAP inh-1 | Runt-SMMHC FRET | RanGTP-Impb inh | Hck-Nef inh | PfM18AAP inh-2 | CTSL1 counter
C=CCN(C(=O)c1csnn1)C(C(=O)NC1CCCCC1)c1ccc(F)cc1 (stereo unspecified) | · | · | 3 | · | ? | · | · | ·
O=c1cc2oc3cc(O)c(O)cc3c(-c3ccccc3[N+](=O)[O-])c-2cc1O | · | · | 59* | · | 18* | · | 49* | -1
Cc1ccnc(Nc2nc(-c3ccc(O)c(O)c3)cs2)c1 | · | · | 62* | · | -1 | · | 47* | -1
Cc1c(C#N)c(O)n(CCO)c(=O)c1N=Nc1ccc(S(N)(=O)=O)cc1 | 3 | · | 35* | -18 | ? | -33 | -37 | 13
CCOc1ccc(CC(=O)C2C(=O)CCCC2=O)cc1OCC | -5 | -1 | 33* | -4 | 0 | 0 | -25 | -4
COc1ccc(CN(C(=O)Cc2cccs2)C(C(=O)NC2CCCC2)c2ccncc2)cc1 (stereo unspecified) | -5 | -1 | 3 | -5 | -3 | 1 | · | ·
CNC[C@H](O)c1ccc(O)c(O)c1 | 1 | 6 | 54* | -4 | -1 | 0 | 66* | -8
CCOC(=O)c1ccc(NC(=O)c2sc3nc(N4CCOCC4)c4c(c3c2N)CCCC4)cc1 | · | · | 42* | · | 1 | · | -17 | -2
COc1ccccc1CNc1nc(C)c(C(=O)N(C)C)s1 | · | · | 34* | · | -5 | · | -35 | 1
CCN(CC)CCCN1C(=O)C(O)=C(C(=O)c2cc3ccccc3o2)C1c1ccccn1 (stereo unspecified) | 0 | -1 | 3 | 0 | · | 0 | · | ·
CN(C)c1ccc(C(=S)N2CCN(c3ccc([N+](=O)[O-])cc3)CC2)cc1 | -10 | 48 | 47* | 19 | 0 | -64 | 7 | 5
NC(=O)c1sc2nc(-c3ccco3)ccc2c1N | 8 | 14 | 13 | 5 | -1 | 7 | · | ·
O=C(O)C1CCN(S(=O)(=O)c2ccc(N3CCCC3C(=O)O)c([N+](=O)[O-])c2)CC1 (stereo unspecified) | · | · | 36* | · | -2 | · | -21 | 1
O=C1CCc2cc(NS(=O)(=O)c3cc(F)ccc3F)cc3c2N1CC3 | · | · | · | · | 0 | · | · | ·
Nc1c(C(=O)N/N=C/c2cccnc2)cnn1-c1ccccc1 | -13 | 0 | 0 | -1 | 5 | 47 | · | ·
CN(CC(=O)Nn1cnnc1)S(=O)(=O)c1ccccc1 | -4 | 0 | 32* | -6 | -2 | 4 | 20 | -5
CSc1ccc(C(=S)N2CCN(CCO)CC2)cc1 | -7 | 47 | 33* | 33 | 1 | 3 | 7 | 0
CCOC(=O)N1CC=C2C(C#N)=C(N)C(C#N)(C#N)[C@H](c3cccs3)C2C1 (stereo partly specified) | 0 | -4 | 9 | -11 | -2 | 1 | · | ·
CC(Cc1ccccc1)NC(=O)CCCN1C(=O)c2ccccc2C1=O (stereo unspecified) | · | · | 0 | · | 0 | · | · | ·
CCOC(=O)c1ccc(N2CSC3=C(C#N)C(c4cccs4)CC(=O)N3C2)cc1 (stereo unspecified) | -4 | 6 | 32* | 32 | 2 | -1 | -8 | 6
COc1cc(/C=N\Nc2nncn2N)ccc1OC(C)=O | · | · | 53* | · | 3 | · | -4 | 5
Cc1c(C#N)c(O)n(C)c(=O)c1N=Nc1ccc(S(N)(=O)=O)cc1 | 1 | · | 35* | -26 | 2 | -23 | -40 | 5
CCOC(=O)N1CCN(C(=O)c2ccc(OCC)cc2)CC1 | -9 | 1 | 0 | -3 | -1 | 22 | · | ·
O=C(CN1CCCCC1)NNc1nc(-c2ccccc2)c2cc(Cl)ccc2n1 | 0 | 1 | -3 | -2 | 1 | 7 | · | ·
Cc1nc(-c2ccccc2)nc2sc(C(=O)c3ccc(F)cc3)c(N)c12 | -8 | -55 | 0 | 72 | 3 | -101 | · | ·
CCSc1nnc(NC(=O)CSc2nnc(CNC(=O)c3ccc(OC)cc3)o2)s1 | -9 | 6 | 5 | 6 | 2 | 1 | · | ·
COc1cccc2c1O/C(=N\O)C(C(=O)Nc1ccc(C)cc1)C2 (stereo unspecified) | · | · | -5 | · | -4 | · | · | ·
N=c1n(N)c2ccccc2n1CC(=O)c1ccc(Br)cc1 | · | · | 0 | · | ? | · | · | ·
